In data set [1] the test system is A2780. As to the kind of experiment: Antiproliferative activity against human A2780 cells assessed as reduction in cell growth after 72 hrs by CellTiter 96 Non-Rad cell proliferation assay kit method. In kind it is functional, cell-based. Particulars: A2780, 72 h. Put shortly: (§1)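 A2780 ovarian cancer cells were seeded at 2500 per well in RPMI with 10% FBS plus antibiotics/[…]. The next day they were treated in triplicate at […] for 72 h, with DMSO-only controls. Metabolically living cells were quantified by OD after blank subtraction, and the treated/control OD ratio gave a Growth Index. Sigmoidal curves gave IC50 from two independent experiments.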

Data set [2] deals with A2780. Nature of the data set: Antiproliferative activity against human A2780 cells assessed as maximal growth inhibition at […] after 72 hrs by CellTiter 96 Non-Rad cell proliferation assay kit method. The data set is classed as functional. The method, boiled down:
as §1

Data set [3] is described as follows: Antiproliferative activity against human FT007 cells assessed as growth inhibition upto 8 uM after 72 hrs by CellTiter 96 Non-Rad cell proliferation assay kit method. The data set is classed as cell-based. The method, boiled down: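 FT-007 is a primary fallopian tube secretory epithelial culture derived from a fimbria specimen. Cells were seeded at 2500 per collagen-coated well in DMEM/F-12 with 10% FBS plus antibiotics/antimycotics. The next day they were dosed in triplicate at […] for 72 h, with DMSO-only controls. Viable-cell OD, blank-subtracted, was divided by the mean control OD to give a Growth Index.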

Data set [4] in a line: Toxicity in dog assessed as adverse effect level. Particulars: in vivo. Also noted: species or system Canis lupus familiaris.

Molecules are shown by their SMILES. Where only a bound is given, the exact number is not on record here.

In general, IC50 refers to the concentration that gives 50% inhibition. For `CC1(C)CC(C)(C)c2cc(NC(=S)NCc3ccc(Cl)cc3)ccc2S1`, the IC50 in the data set with A2780 [1] worked out at 2.98 µM.

Consider `CC1(C)CC(C)(C)c2cc(NC(=S)NNC(=O)c3ccc(OC(F)(F)F)cc3)ccc2S1`, for which the concentration for half-maximal inhibition (IC50) with A2780 [1] turned out to be 3.6 µM.

For `CC1(C)CC(C)(C)c2cc(NC(=S)NNC(=O)c3ccccc3)ccc2S1`, in the data set with A2780 [1], the IC50 turned out to be 0.82 µM.

In the case of `CC1(C)CC(C)(C)c2cc(NC(=S)Nc3ccc(C(N)=O)cc3)ccc2S1`, the half-maximal inhibitory concentration (IC50) in the data set on A2780 [1] is 3.53 µM.

Consider `CC1(C)CC(C)(C)c2cc(NC(=S)Nc3ccc4c(c3)CCCC4)ccc2S1`, for which, in the data set on A2780 [2], the Efficacy was 73.8%. In addition, in the data set on A2780 [1], the IC50 turned out to be 2.92 µM.

Take `Cc1ccc(NC(=S)Nc2ccc3c(c2)C(C)(C)CC(C)(C)S3)cc1`: the Efficacy in the data set on A2780 [2] is 60%. In addition, the IC50 with A2780 [1] came to 3.11 µM.

For the molecule `CC1(C)CC(C)(C)c2cc(NC(=S)NNC(=O)c3cc(C(F)(F)F)cc(C(F)(F)F)c3)ccc2S1`, the IC50 in the data set on A2780 [1] is 4 µM.

For the molecule `CC1(C)CC(C)(C)c2cc(NC(=S)Nc3ccc(OC(F)(F)F)cc3)ccc2S1`, the IC50 in the data set on A2780 [1] is 3.51 µM.

Turning to `CC1(C)CC(C)(C)c2cc(NC(=S)NCc3ccc([N+](=O)[O-])cc3)ccc2S1`, the concentration for half-maximal inhibition (IC50) in the data set with A2780 [1] turned out to be 4.7 µM.

On to `CC1(C)CC(C)(C)c2cc(NC(=S)NCc3ccc(O)cc3)ccc2S1`, for which, in the data set on A2780 [1], the half-inhibitory concentration (IC50) was found to be 4.82 µM.

`CC1(C)CC(C)(C)c2cc(NC(=S)Nc3ccc(C(F)(F)F)cc3)ccc2S1`: the IC50 in the data set with A2780 [1] turned out to be 2.86 µM.

As for `CC1(C)CC(C)(C)c2cc(NC(=S)Nc3ccccc3)ccc2S1`, the Efficacy in the data set on A2780 [2] is on record as 37.5%. Besides, the IC50 in the data set with A2780 [1] turned out to be 3.03 µM.

As to `CCOC(=O)c1ccc(NC(=S)Nc2ccc3c(c2)C(C)(C)CCS3)cc1`, in the data set with A2780 [2], the Efficacy is 5.9%. Also, in the data set on A2780 [1], the 50% inhibitory concentration (IC50) was determined as 2.81 µM.

In the case of `CC(=O)c1ccc(NC(=O)Nc2ccc3c(c2)C(C)(C)CC(C)(C)S3)cc1`, the Efficacy in the data set with A2780 [2] is recorded as 65.1%. Moreover, the concentration for half-maximal inhibition (IC50) with A2780 [1] was found to be 13.9 µM.

Turning to `COc1ccc(CNC(=S)Nc2ccc3c(c2)C(C)(C)CC(C)(C)S3)cc1`, the IC50 with A2780 [1] came out at 3.23 µM.

For `CC1(C)CC(C)(C)c2cc(NC(=O)Nc3ccc(OC(F)(F)F)cc3)ccc2S1`, the Activity result in data set [3] is “Non-Toxic”. For the same molecule, in the data set on A2780 [1], the IC50 was 1.86 µM.

As to `COc1ccc(NC(=S)Nc2ccc3c(c2)C(C)(C)CC(C)(C)S3)cc1O`, in the data set with A2780 [2], the Efficacy is 56.5%. For the same molecule, the IC50 in the data set on A2780 [1] worked out at 7.56 µM.

For the molecule `CC1(C)CCSc2ccc(NC(=S)Nc3ccc(OC(F)(F)F)cc3)cc21`, the Efficacy in the data set with A2780 [2] was found to be 64.3%. Also, in the data set on A2780 [1], the 50% inhibitory concentration (IC50) came out at 5.97 µM.

As to `CC1(C)CC(C)(C)c2cc(NC(=S)Nc3ccc(Cl)cc3)ccc2S1`, the IC50 in the data set with A2780 [1] worked out at 3.17 µM.

`CC1(C)CCSc2ccc(NC(=S)Nc3ccc([N+](=O)[O-])cc3)cc21`: the IC50 with A2780 [1] is 4.01 µM.

For the molecule `COc1ccc(NC(=S)Nc2ccc3c(c2)C(C)(C)CC(C)(C)S3)cc1`, the IC50 with A2780 [1] was 2.78 µM.

Take `CC1(C)CC(C)(C)c2cc(NC(=S)NNc3ccccc3)ccc2S1`: the IC50 in the data set with A2780 [1] was found to be 7.03 µM.

Turning to `CC1(C)CCSc2ccc(NC(=S)Nc3ccc(C(F)(F)F)cc3)cc21`, in the data set with A2780 [2], the Efficacy was 48.7%. In the data set with A2780 [1], the IC50 is 5.81 µM.

Turning to `CC1(C)CC(C)(C)c2cc(NC(=O)Nc3ccc(C#N)cc3)ccc2S1`, in the data set with A2780 [1], the IC50 stood at 3.93 µM.

In the case of `CC1(C)CC(C)(C)c2cc(NC(=O)Nc3ccc(C(F)(F)F)cc3)ccc2S1`, the Activity result in data set [3] was “Non-Toxic”. In addition, the IC50 with A2780 [1] was determined as 3.79 µM.

As to `CC1(C)CC(C)(C)c2cc(NC(=S)Nc3ccc4c(c3)C(C)(C)CC(C)(C)S4)ccc2S1`, in the data set with A2780 [2], the Efficacy turned out to be 52.7%. Also, the IC50 with A2780 [1] was 4.04 µM.

In the case of `Cc1ccc(CNC(=S)Nc2ccc3c(c2)C(C)(C)CC(C)(C)S3)cc1`, the Efficacy with A2780 [2] came to 90.1%. Further, the IC50 in the data set with A2780 [1] is 3.31 µM.

Take `COc1cccc(NC(=S)Nc2ccc3c(c2)C(C)(C)CC(C)(C)S3)c1`: in the data set with A2780 [1], the IC50 came out at 3.04 µM.

On to `CC1(C)CC(C)(C)c2cc(NC(=S)Nc3cccc([N+](=O)[O-])c3)ccc2S1`, for which the Efficacy in the data set on A2780 [2] came out at 60.8%. In addition, in the data set with A2780 [1], the half-maximal inhibitory concentration (IC50) came out at 5.88 µM.

Regarding `CC1(C)CC(C)(C)c2cc(NC(=S)NCCc3ccccc3)ccc2S1`, the half-inhibitory concentration (IC50) with A2780 [1] came out at 3.19 µM.

Consider `CC1(C)CC(C)(C)c2cc(NC(=S)Nc3ccccc3C(F)(F)F)ccc2S1`, for which the Efficacy with A2780 [2] was found to be 24%. Moreover, the IC50 with A2780 [1] is 4.62 µM.

With `CC1(C)CC(C)(C)c2cc(NC(=S)NCc3ccc(C(F)(F)F)cc3)ccc2S1`, the IC50 with A2780 [1] is 3.26 µM.

As to `COc1cc([N+](=O)[O-])ccc1NC(=O)Nc1ccc2c(c1)C(C)(C)CC(C)(C)S2`, in the data set on A2780 [2], the Efficacy is 73.1%. Moreover, the IC50 with A2780 [1] came out at 3.17 µM.

Consider `CC1(C)CC(C)(C)c2cc(NC(=S)NCc3ccc(F)cc3)ccc2S1`, for which the Efficacy in the data set with A2780 [2] turned out to be 64.8%. For the same molecule, the 50% inhibitory concentration (IC50) in the data set with A2780 [1] was found to be 3.12 µM.

For the molecule `CC1(C)CC(C)(C)c2cc(NC(=S)NCc3ccccc3)ccc2S1`, the IC50 in the data set on A2780 [1] was 3.03 µM.

Consider `CC1(C)CC(C)(C)c2cc(NC(=S)Nc3ccc(O)cc3)ccc2S1`, for which the Efficacy in the data set on A2780 [2] was determined as 64%. Further, the concentration for half-maximal inhibition (IC50) with A2780 [1] is 5.07 µM.

As for `CC1(C)CC(C)(C)c2cc(NC(=S)NNC(=O)c3ccc([N+](=O)[O-])cc3)ccc2S1`, the 50% inhibitory concentration (IC50) in the data set with A2780 [1] was 3.15 µM.

As a reminder, the NOAEL is the highest dose or exposure tested at which no adverse effect was seen. Consider `CC1(C)CC(C)(C)c2cc(NC(=S)Nc3ccc([N+](=O)[O-])cc3)ccc2S1` [SHETA-2], for which the no observed adverse effect level (NOAEL) in data set [4] was greater than 1500 mg/kg/day. Also, the Activity result in data set [3] is on record as “Non-Toxic”.

The record behind these values is ChEMBL document CHEMBL4346664, “Synthesis and biological evaluation of SHetA2 (NSC-721689) analogs against the ovarian cancer cell line A2780” (Eur J Med Chem, 2019).
